One data set has as its system Escherichia coli. In words: Antibacterial activity against Escherichia coli BL21 AI after 20 hrs by broth microdilution assay. The data set is classed as functional. In a few lines:
(§1)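 Nutrient-broth overnight cultures diluted in 1% TSB; E. coli BL21AI 7.5 × 10^5 cells/well, M. luteus ATCC 10240 2 × 10^6 cells/well. Peptides serially 2-fold diluted in 1% TSB from 128 to typically 0.5 μg/mL. Incubation at 37 °C; A595 read after 20 ± 2 h. MIC is the lowest concentration with absorbance not above medium only. Triplicate.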
(In general: In broth dilution the organism is exposed to a series of concentrations in liquid medium.)

The test system of the next data set is Micrococcus luteus. Nature of the data set: Antibacterial activity against Micrococcus luteus ATCC 10240 after 20 hrs by broth microdilution assay. The data set is classed as functional. The note with it: ATCC 10240, 20 h. An outline of the steps: as §1
The nature of data set [1]: Stability in 25% mouse serum assessed as half life at 75 ug/ml by MALDI-TOF-MS analysis. The data set is classed as ADME, cell-free. In a few lines:
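Peptide at 75 μg/mL final in pooled mouse serum (undiluted or 25% v:v aqueous), 37 °C. Triplicate aliquots taken at 0, 30, 60, 120 and 240 min and precipitated with 3% TCA on ice for 10 min. Supernatant neutralized with NaOH and analysed by RP-HPLC on C18 with TFA-containing gradient. Amounts expressed relative to 0 min; metabolites identified by MALDI-TOF-MS.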

Turning to H-VDKPPYLPRPKPPRRIYNNR-OH, the minimal inhibitory concentration (MIC) against Escherichia coli and against Micrococcus luteus was 16 µg/mL each time.
With H-VDKPPYLPRPRPPRRIYNR-OH, the figures for the minimum inhibitory concentration (MIC) in the data set on Escherichia coli and in the data set with Micrococcus luteus were 32 µg/mL and 64 µg/mL, respectively. Besides, the half-life at 75 ug/ml in data set [1] was less than 30 min.
For the substance H-VDKPPYLPRPRPPRRIYN-OH, the MIC against Escherichia coli was 64 µg/mL; in the data set on Micrococcus luteus, 128 µg/mL.

The MIC is the lowest concentration found to suppress growth. The half-life is the time in which the quantity being followed falls by half.
